Calls of active or inactive are those of the source. No cut-off for these calls is given here.
Experiments:
Hepatitis C virus [1] = experiment: Antiviral activity against Hepatitis C virus infected in human Ava5 cells assessed as decreased NS3 protein level at […] after 72 hrs by Western blotting; format: functional, organism-based; details: Hepacivirus hominis
In short: (§1)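 Ava5 subgenomic replicon cells (Huh7-derived, HCV genotype 1b NS3–NS5B, neo) are kept in DMEM/10% FBS at 37 °C, 5% CO2 and exposed to compound for 72 h. Cells are washed in PBS and lysed in Tris/NaCl/1% Triton X-100. Lysates are clarified and run on 10% SDS-PAGE, then immunoblotted with anti-NS3; β-actin is the loading control.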

Hepatitis C virus [2] = experiment: Antiviral activity against Hepatitis C virus infected in human Ava5 cells expressing EG(delta4AB)SEAP reporter gene assessed as decreased viral replication measured as SEAP activity by Phospha-Light assay; format: functional, organism-based, Hepacivirus hominis
In short: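 Ava5-EG(Δ4AB)SEAP reporter cells seeded 6×10^3/well, after 24 h dosed with a concentration series. At 48 h medium replaced with fresh medium at same concentrations, incubated 24 h more. Secreted alkaline phosphatase in medium measured by chemiluminescent kit. EC50 from dose–response; three replicate wells, means ± SD.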

Hepatitis C virus [3] = experiment: Antiviral activity against Hepatitis C virus infected in human Ava5 cells assessed as decreased NS3 protein level at 5 uM after 72 hrs by Western blotting in presence of IFN-alpha; format: functional, organism-based; details: Hepacivirus hominis
In short: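 Ava5 replicon cells given compound (5 μM) or IFN-α (5, 10, 50 IU/mL), alone and combined, for 72 h. BILN 2061 served as NS3/4A inhibitor positive control. Washed cells stored at -80 °C, then lysates Western blotted for NS3 with β-actin as internal standard.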

Huh-7 = experiment: Cytotoxicity against Hepatitis C virus JFH-1 infected human HuH7 cells; format: cell-based
Hepatitis C virus [4] = experiment: Antiviral activity against Hepatitis C virus JFH-1 infected in human Huh7 cells expressing G(delta4AB)SEAP reporter gene assessed as decreased NS3 protein level at 20 uM after 8 days by Western blotting; format: functional, organism-based; details: Hepacivirus hominis, Huh-7
In short: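 Huh7-EG(Δ4B5A)SEAP cells seeded 5×10^4/well, incubated overnight, then infected with HCV JFH-1 (genotype 2a) at MOI 0.02 for 6 h. Unbound virus removed by medium replacement, then compound at 20 μM in basal medium for 7 days. Intracellular NS3 in lysates detected by Western blot.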

Hepatitis C virus [5] = experiment: Antiviral activity against Hepatitis C virus infected in human Ava5 cells expressing EG(delta4AB)SEAP reporter gene assessed as decreased NS3 protein level after 72 hrs by Western blotting; format: functional, organism-based; details: Hepacivirus hominis; in short: as §1
[6] = Cytotoxicity against Hepatitis C virus infected human Ava5 cells assessed as cell viability after 5 days by MTS assay in presence of IFN-alpha; format: cell-based; details: ava5, 120 h
[7] = Cytotoxicity against Hepatitis C virus infected human Ava5 cells assessed as cell viability after 5 days by MTS assay; format: cell-based; details: ava5, 120 h
In short: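 Cells seeded, incubated overnight at 37 °C, 5% CO2, then medium replaced with compound-containing medium across a concentration range for five days. Viability by MTS colorimetric read at 490 nm after 2 h reagent incubation; ethanol as solvent control. Means ± SD.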

Hepatitis C virus [8] = experiment: Antiviral activity against Hepatitis C virus infected in human Ava5 cells expressing EG(delta4AB)SEAP reporter gene assessed as decreased viral RNA level after 72 hrs by RTqPCR analysis; format: functional, organism-based; details: Hepacivirus hominis
In short: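 Ava5 cells seeded 1.5×10^5/well, incubated overnight, treated with a concentration series for 72 h. Total RNA TRIzol-extracted; HCV genotype 1b RNA quantified by SYBR Green RT-qPCR. Levels expressed relative to untreated cells (100%); triplicate, means ± SD.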

[9] = target: Signal transducer and activator of transcription 3 (Homo sapiens) (UniProt P40763); experiment: Effect on STAT3 protein production in human Ava5 cells after 72 hrs by Western blotting; format: cell-based
In short: (§2)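 Ava5 cells incubated with a concentration series for 72 h. Whole-cell extracts were Western blotted with antibodies to STAT3 phosphorylated at Tyr705 and to total STAT3, with β-actin as loading control.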

[10] = target: Signal transducer and activator of transcription 3 (Homo sapiens) (UniProt P40763); experiment: Inhibition of STAT3 phosphorylation at Tyr 705 in human Ava5 cells after 72 hrs by Western blotting; format: cell-based; in short: as §2
Hepatitis C virus [11] = experiment: Antiviral activity against Hepatitis C virus infected in human Ava5 cells assessed as decreased NS3 protein level at 5 uM after 72 hrs by Western blotting; format: functional, organism-based; details: Hepacivirus hominis; in short: as §1

Signal transducer and activator of transcription 3 (Homo sapiens), sequence (P40763 whole entry): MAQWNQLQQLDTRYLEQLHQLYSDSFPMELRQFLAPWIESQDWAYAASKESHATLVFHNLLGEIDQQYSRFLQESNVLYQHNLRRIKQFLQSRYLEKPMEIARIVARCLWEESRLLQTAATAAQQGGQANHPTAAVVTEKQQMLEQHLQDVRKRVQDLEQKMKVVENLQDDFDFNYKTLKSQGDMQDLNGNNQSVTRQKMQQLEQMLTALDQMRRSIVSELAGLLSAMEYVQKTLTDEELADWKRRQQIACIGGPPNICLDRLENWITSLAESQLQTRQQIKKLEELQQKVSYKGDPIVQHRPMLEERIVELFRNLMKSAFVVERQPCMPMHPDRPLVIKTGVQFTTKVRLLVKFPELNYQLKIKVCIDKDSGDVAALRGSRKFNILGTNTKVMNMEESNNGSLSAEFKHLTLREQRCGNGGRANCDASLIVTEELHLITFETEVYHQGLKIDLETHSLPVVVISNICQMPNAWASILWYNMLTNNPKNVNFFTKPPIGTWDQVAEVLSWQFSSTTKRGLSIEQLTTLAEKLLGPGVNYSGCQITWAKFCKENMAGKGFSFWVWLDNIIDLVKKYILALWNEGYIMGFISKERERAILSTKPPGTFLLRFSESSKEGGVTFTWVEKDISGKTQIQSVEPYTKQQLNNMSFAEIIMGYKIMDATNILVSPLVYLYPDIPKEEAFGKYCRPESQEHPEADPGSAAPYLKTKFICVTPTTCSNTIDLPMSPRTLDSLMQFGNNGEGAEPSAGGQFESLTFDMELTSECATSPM

SMILES	Activity (Hepatitis C virus [1])	EC50 (Hepatitis C virus [2]) [µM]	Activity (Hepatitis C virus [2]; Hepacivirus hominis)	Activity (Hepatitis C virus [3])	Activity (Huh-7)	Activity (Hepatitis C virus [4])	Activity (Hepatitis C virus [5])	Activity [6]	Activity [7]	Activity (Hepatitis C virus [8])	Activity [9]	inhibition [10]	Activity (Hepatitis C virus [11])
COc1ccc2c(O[C@@H]3C[C@H]4C(=O)N[C@]5(C(=O)O)C[C@H]5/C=C\CCCCC[C@H](NC(=O)OC5CCCC5)C(=O)N4C3)cc(-c3csc(NC(C)C)n3)nc2c1	Active	–	–	–	–	–	–	–	–	–	–	–	–
C[C@@H]1CC[C@@]2(OC1)O[C@H]1C[C@H]3[C@@H]4CC=C5C[C@@H](O)CC[C@]5(C)[C@H]4CC[C@]3(C)[C@H]1[C@@H]2C [DISOGENIN]	–	3.8	Dose-dependent effect	Active	Non-toxic	Active	Dose-dependent effect	Non-toxic	Non-toxic	Dose-dependent effect	inactive	Dose-dependent effect	Active
